Experiment [1] addresses T1, Aurora kinase A (Homo sapiens) (UniProt O14965).
T1 sequence (whole entry): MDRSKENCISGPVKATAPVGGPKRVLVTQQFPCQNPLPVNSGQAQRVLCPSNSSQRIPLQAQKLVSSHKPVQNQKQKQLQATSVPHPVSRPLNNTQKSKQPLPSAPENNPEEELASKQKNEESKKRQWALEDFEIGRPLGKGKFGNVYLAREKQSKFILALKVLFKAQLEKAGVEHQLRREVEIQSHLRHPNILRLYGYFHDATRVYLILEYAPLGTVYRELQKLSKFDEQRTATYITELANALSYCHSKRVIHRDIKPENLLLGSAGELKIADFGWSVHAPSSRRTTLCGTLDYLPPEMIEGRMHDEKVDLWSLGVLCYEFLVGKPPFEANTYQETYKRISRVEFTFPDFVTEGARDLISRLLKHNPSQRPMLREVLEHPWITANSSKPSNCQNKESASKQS
Put plainly: Inhibition of Aurora A up to 100 uM. In outline:
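Buffer was HEPES-NaOH pH 7.5 with MgCl2, MnCl2, vanadate, DTT, PEG20000 and 1% DMSO. Run 80 min at 30 °C, quenched with 2% H3PO4, NaCl-washed, then scintillation-counted. IC50 fitted from 10 concentrations tested once each.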

Experiment [2] addresses MAP kinase-interacting serine/threonine-protein kinase 1 (Homo sapiens) (UniProt Q9BUB5). Briefly: Inhibition of MNK1 at 10 uM.
Experiment [3] has as its target Serine/threonine-protein kinase PLK1 (Homo sapiens) (UniProt P53350). Put plainly: Inhibition of PLK1 up to 100 uM. In a few lines: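 Run in HEPES-NaOH pH 7.5 with MgCl2, MnCl2, orthovanadate, DTT, PEG20000 and 1% DMSO at 30 °C for 80 min. IC50 from 10 concentrations, singlicate.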
The target of experiment [4] is T2, Ephrin type-B receptor 4 (Homo sapiens) (UniProt P54760).
T2 sequence (whole entry): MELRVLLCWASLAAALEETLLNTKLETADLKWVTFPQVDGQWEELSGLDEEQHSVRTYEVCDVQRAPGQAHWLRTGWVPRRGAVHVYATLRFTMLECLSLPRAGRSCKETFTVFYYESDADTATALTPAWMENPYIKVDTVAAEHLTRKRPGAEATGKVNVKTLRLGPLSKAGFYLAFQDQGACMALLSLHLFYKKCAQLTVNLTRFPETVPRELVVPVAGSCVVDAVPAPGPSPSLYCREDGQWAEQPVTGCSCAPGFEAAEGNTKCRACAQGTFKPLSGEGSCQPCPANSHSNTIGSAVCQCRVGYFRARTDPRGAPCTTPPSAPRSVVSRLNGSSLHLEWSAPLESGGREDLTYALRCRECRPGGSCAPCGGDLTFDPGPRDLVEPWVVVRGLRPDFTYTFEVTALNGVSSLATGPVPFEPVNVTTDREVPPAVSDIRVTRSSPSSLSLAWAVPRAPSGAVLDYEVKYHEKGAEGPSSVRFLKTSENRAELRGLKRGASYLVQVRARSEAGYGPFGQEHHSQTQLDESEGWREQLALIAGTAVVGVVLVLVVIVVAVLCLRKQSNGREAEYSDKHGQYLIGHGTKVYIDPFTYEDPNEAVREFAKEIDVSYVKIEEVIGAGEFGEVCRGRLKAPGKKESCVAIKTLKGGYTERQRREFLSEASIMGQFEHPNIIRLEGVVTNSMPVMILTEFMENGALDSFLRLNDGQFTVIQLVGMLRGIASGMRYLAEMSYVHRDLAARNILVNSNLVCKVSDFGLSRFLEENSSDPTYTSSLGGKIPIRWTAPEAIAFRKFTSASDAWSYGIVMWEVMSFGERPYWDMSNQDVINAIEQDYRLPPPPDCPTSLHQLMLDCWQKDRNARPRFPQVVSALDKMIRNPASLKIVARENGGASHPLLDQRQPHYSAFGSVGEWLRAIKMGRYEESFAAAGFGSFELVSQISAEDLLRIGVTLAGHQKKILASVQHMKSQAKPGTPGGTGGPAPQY
Briefly: Inhibition of EPHB4 up to 100 uM. In outline:
(§1)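 Buffer: HEPES-NaOH pH 7.5, Mg2+/Mn2+, vanadate, DTT, PEG20000, 1% DMSO. Incubated 30 °C for 80 min, stopped with 2% H3PO4, washed, and scintillation-counted. IC50 from 10 concentrations in singlicate.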

Experiment [5] addresses Insulin receptor-related protein (Homo sapiens) (UniProt P14616). Put plainly: Inhibition of IRR at 10 uM.
Experiment [6] deals with RAC-alpha serine/threonine-protein kinase (Homo sapiens) (UniProt P31749). Briefly: Inhibition of AKT1 up to 100 uM. In outline: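 Radiometric kinase assay with recombinant AKT1 (50–400 ng) and GSK3(14-27) peptide substrate. Incubated 80 min at 30 °C, stopped with 2% H3PO4, washed with 0.9% NaCl. IC50 from 10 concentrations in singlicate.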
In experiment [7] the target is Insulin-like growth factor 1 receptor (Homo sapiens) (UniProt P08069). Briefly: Inhibition of IGF1R up to 100 uM. In outline: as §1
Experiment [8] has as its target Platelet-derived growth factor receptor beta (Homo sapiens) (UniProt P09619). Put plainly: Inhibition of PDGFRbeta up to 100 uM.
Experiment [9] concerns Serine/threonine-protein kinase B-raf (Homo sapiens), P15056 [V600E]. Briefly: Inhibition of BRAF V600E mutant.
Experiment [10] addresses Ephrin type-A receptor 2 (Homo sapiens) (UniProt P29317). Put plainly: Inhibition of human EPHA2 at 10 uM.
Experiment [11] addresses Serine/threonine-protein kinase D1 (Homo sapiens) (UniProt Q15139). Put plainly: Inhibition of human PKD1 at 10 uM.
Experiment [12] has as its target SRSF protein kinase 1 (Homo sapiens) (UniProt Q96SB4). Briefly: Inhibition of SRPK1 at 10 uM.
Experiment [13] deals with Ribosomal protein S6 kinase alpha-3 (Homo sapiens) (UniProt P51812). Put plainly: Inhibition of RSK2 at 10 uM.
Experiment [14] has as its target Dual specificity tyrosine-phosphorylation-regulated kinase 3 (Homo sapiens) (UniProt O43781). Put plainly: Inhibition of human DYRK3 at 10 uM.
Experiment [15] can be described thus: Inhibition of PKBbeta S474D mutant at 10 uM.
Experiment [16] relates to RAC-alpha serine/threonine-protein kinase (Homo sapiens), P31749 [S473D]. Briefly: Inhibition of PKBalpha S473D mutant at 10 uM.
Experiment [17] addresses Lymphokine-activated killer T-cell-originated protein kinase (Homo sapiens) (UniProt Q96KB5). Put plainly: Inhibition of PBK at 10 uM.
The target of experiment [18] is Calcium/calmodulin-dependent protein kinase kinase 1 (Homo sapiens) (UniProt Q8N5S9). Put plainly: Inhibition of human CAMKKalpha at 10 uM.
In experiment [19] the target is Homeodomain-interacting protein kinase 2 (Homo sapiens) (UniProt Q9H2X6). Put plainly: Inhibition of human HIPK2 at 10 uM.
Experiment [20] has as its target MAP kinase-activated protein kinase 3 (Homo sapiens) (UniProt Q16644). Briefly: Inhibition of MAPKAP-K3 at 10 uM.
For experiment [21], the target named is Mitogen-activated protein kinase 14 (Homo sapiens) (UniProt Q16539). Put plainly: Inhibition of SAPK2a at 10 uM.

Calls of active or inactive are those of the source. No cut-off for these calls is given here.

Chain of Platelet-derived growth factor receptor beta (Homo sapiens) (P09619 whole entry): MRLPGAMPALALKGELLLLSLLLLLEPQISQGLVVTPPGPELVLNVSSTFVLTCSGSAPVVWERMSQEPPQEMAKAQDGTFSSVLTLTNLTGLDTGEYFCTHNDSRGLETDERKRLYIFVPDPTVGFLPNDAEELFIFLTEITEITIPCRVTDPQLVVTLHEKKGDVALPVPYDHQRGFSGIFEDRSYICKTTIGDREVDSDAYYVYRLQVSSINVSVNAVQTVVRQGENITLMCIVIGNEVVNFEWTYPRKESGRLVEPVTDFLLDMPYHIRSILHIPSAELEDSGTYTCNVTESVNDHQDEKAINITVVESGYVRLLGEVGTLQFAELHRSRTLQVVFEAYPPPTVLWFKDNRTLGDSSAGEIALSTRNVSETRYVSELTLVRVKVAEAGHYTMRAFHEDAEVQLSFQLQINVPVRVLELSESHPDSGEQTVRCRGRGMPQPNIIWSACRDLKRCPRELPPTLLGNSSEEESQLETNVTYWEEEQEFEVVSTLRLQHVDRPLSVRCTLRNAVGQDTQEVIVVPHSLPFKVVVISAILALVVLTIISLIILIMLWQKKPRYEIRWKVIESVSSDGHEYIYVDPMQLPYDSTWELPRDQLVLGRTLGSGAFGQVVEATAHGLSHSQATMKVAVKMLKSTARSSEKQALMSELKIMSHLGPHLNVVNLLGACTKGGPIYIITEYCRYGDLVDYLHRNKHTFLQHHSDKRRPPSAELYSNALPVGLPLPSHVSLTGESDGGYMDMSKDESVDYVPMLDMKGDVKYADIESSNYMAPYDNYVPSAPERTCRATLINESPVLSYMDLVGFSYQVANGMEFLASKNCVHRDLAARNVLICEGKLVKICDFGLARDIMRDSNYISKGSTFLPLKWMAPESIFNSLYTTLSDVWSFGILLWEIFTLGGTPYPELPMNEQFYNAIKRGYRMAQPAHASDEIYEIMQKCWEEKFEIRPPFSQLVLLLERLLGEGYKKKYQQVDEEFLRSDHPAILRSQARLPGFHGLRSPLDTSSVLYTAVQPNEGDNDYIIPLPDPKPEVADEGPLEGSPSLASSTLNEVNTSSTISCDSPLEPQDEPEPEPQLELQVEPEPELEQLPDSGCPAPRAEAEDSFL
Chain of Insulin-like growth factor 1 receptor (Homo sapiens) (P08069 31-736 limits assumed): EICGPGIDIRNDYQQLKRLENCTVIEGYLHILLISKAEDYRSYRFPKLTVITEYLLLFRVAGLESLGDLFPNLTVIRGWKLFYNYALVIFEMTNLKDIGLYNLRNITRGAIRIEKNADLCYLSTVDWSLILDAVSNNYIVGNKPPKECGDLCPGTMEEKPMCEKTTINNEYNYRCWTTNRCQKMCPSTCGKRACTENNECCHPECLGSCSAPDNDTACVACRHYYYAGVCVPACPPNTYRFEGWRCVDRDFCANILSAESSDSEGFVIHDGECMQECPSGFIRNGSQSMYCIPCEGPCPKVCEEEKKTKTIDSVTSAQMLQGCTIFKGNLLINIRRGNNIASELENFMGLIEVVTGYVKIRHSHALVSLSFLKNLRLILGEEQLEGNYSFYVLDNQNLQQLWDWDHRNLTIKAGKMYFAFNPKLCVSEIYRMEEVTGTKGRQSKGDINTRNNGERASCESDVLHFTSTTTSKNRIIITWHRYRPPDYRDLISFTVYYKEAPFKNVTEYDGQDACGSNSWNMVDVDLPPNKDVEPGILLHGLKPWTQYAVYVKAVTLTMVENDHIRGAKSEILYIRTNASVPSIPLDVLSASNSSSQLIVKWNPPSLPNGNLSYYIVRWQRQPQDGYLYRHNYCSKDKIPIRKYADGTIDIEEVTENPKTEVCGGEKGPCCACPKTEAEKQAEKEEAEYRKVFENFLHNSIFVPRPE
Chain of Insulin-like growth factor 1 receptor (Homo sapiens) (P08069 741-1367 limits assumed): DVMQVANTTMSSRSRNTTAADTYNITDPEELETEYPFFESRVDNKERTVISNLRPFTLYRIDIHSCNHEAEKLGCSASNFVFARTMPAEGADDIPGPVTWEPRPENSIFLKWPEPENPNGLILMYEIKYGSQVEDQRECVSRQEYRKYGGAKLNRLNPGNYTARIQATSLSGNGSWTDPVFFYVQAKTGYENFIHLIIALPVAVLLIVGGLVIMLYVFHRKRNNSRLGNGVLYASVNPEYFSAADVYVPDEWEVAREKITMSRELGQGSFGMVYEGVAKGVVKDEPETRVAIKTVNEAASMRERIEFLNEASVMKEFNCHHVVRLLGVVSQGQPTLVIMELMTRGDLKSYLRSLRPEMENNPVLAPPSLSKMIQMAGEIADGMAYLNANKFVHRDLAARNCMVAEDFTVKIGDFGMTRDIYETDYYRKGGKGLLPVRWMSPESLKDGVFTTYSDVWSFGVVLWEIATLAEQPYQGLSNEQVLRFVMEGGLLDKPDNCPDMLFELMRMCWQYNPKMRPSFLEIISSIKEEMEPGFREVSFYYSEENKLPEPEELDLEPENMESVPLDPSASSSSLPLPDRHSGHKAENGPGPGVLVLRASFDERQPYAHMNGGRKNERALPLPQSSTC
Chain of Serine/threonine-protein kinase PLK1 (Homo sapiens) (P53350 whole entry): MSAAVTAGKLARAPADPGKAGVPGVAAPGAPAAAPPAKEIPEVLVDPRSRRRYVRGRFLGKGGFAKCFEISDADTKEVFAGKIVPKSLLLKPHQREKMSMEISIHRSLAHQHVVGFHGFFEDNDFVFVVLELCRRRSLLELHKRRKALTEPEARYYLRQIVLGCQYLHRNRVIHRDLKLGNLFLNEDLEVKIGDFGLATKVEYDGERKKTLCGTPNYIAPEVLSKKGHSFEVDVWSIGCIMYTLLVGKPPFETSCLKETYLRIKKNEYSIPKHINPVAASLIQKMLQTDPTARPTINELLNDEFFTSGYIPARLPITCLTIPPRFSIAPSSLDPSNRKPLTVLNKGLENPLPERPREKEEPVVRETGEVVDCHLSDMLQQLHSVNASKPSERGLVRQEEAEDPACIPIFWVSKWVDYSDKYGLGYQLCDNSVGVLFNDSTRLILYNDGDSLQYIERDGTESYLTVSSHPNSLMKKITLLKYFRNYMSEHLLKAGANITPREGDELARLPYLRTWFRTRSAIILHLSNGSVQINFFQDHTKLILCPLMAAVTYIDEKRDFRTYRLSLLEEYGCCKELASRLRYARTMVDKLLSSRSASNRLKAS
Chain of Serine/threonine-protein kinase B-raf (Homo sapiens), P15056 [V600E] (P15056 whole entry V600E): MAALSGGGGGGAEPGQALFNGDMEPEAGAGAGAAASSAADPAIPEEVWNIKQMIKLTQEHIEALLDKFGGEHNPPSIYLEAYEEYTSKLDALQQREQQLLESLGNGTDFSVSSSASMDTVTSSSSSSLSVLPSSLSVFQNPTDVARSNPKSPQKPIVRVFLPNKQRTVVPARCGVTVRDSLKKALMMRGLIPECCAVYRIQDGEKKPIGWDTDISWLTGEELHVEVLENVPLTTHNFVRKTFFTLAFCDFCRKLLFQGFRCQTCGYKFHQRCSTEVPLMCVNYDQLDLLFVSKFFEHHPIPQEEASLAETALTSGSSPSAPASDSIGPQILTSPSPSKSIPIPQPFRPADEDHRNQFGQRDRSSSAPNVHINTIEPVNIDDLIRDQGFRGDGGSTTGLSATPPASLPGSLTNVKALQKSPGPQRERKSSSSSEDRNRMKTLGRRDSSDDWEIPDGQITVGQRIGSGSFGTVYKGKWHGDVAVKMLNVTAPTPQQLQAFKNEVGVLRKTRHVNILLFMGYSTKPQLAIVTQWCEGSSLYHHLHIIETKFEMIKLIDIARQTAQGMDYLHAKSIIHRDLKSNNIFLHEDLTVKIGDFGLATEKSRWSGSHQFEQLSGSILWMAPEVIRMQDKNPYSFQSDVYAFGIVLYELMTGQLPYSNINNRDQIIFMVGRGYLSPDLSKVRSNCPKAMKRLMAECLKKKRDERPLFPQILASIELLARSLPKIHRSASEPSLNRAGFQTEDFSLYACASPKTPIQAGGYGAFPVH
Chain of RAC-alpha serine/threonine-protein kinase (Homo sapiens) (P31749 whole entry): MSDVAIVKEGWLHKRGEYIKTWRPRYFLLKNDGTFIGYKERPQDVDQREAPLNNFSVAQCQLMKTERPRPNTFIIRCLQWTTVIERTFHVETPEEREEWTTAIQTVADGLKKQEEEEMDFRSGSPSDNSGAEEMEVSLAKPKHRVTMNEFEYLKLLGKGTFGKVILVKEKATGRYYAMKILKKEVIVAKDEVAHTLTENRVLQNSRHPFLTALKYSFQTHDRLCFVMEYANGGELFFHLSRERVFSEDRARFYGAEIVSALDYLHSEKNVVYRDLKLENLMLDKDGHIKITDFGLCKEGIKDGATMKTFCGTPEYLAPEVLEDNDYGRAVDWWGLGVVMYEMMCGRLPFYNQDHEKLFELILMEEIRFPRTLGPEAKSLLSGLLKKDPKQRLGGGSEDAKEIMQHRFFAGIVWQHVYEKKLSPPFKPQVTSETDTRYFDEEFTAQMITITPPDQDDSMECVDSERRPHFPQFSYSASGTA
Chain of MAP kinase-interacting serine/threonine-protein kinase 1 (Homo sapiens) (Q9BUB5 whole entry, looked up): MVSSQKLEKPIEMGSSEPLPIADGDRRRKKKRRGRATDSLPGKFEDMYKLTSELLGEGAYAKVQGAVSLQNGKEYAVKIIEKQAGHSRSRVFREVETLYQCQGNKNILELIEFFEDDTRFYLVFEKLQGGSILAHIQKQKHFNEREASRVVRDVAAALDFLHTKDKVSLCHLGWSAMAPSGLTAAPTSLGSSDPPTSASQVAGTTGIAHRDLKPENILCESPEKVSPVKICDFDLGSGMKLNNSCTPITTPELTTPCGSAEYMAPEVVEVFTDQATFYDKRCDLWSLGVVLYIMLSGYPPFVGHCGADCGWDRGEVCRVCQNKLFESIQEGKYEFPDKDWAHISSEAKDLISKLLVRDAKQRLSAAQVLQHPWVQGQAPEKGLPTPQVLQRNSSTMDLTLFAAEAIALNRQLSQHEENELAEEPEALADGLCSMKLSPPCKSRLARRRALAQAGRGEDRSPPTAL
Chain of RAC-alpha serine/threonine-protein kinase (Homo sapiens), P31749 [S473D] (P31749 whole entry S473D): as the sequence (P31749 whole entry) above, with S473D counted along it

For `Nc1ncnc2c1ncn2CC(=O)c1c[nH]c2ccccc12`, the inhibition result in experiment [1], in [3], in experiment [4], in experiment [6], in [7] and in experiment [8] was “inactive” each time. The inhibition came out at 73% in [2] and 51% in experiment [5].
Turning to `COc1ncnc2ncn(CC(=O)c3ccccc3)c12`, the inhibition entry in experiment [1], in experiment [3], in [4], in experiment [6], in [7] and in [9] was “inactive” each time. In addition, the inhibition result in [8] is “inactive”.
On to `COc1ncnc2c1ncn2CC(=O)c1ccccc1`, for which the inhibition result in experiment [1], in [3], in experiment [4], in [6], in experiment [7] and in experiment [9] was “inactive” throughout. Moreover, the inhibition result in [8] was “inactive”.
`Nc1ncnc2ncn(CC(=O)c3c[nH]c4ccccc34)c12`: the inhibition entry in experiment [10], in experiment [11], in [12], in experiment [1], in [13] and in [2] was “inactive” in each case. Further, the inhibition result in [14], in experiment [15], in experiment [16], in experiment [3], in experiment [17] and in experiment [4] was “inactive” throughout. The inhibition result in [18], in experiment [6], in experiment [19], in [7], in experiment [9] and in experiment [8] was “inactive” in each case. For the same compound, the inhibition entry in [20] and in experiment [21] was “inactive” in each case.
As to `Nc1ncnc2c1ncn2CC(=O)c1ccccn1`, the inhibition entry in experiment [1], in experiment [3], in [4], in [6], in experiment [7] and in experiment [9] was “inactive” each time. In addition, the inhibition result in experiment [8] is “inactive”.
Turning to `CN(C)c1ncnc2c1ncn2CC(=O)c1c[nH]c2ccccc12`, the inhibition result in experiment [1], in experiment [3], in [4], in [6], in experiment [7] and in experiment [9] was “inactive” throughout. In addition, the inhibition entry in [8] is “inactive”.
`Nc1ncnc2c1ncn2CC(=O)c1ccccc1`: the inhibition entry in [1], in experiment [3], in experiment [4], in experiment [6], in [7] and in [9] was “inactive” throughout. The inhibition entry in [8] is “inactive”.
As to `Nc1ncnc2c1ncn2CC(=O)c1cccnc1`, the inhibition result in experiment [1], in [3], in experiment [4], in experiment [6], in [7] and in [9] was “inactive” each time. Moreover, in experiment [8], the inhibition result was “inactive”.
As to `Nc1ncnc2ncn(CC(=O)c3ccccc3)c12`, the inhibition entry in experiment [1], in [3], in [4], in [6], in [7] and in [9] was “inactive” throughout. Also, the inhibition entry in [8] is “inactive”.

Source of the values: ChEMBL document CHEMBL1137681, “Design, synthesis and characterization of N9/N7-substituted 6-aminopurines as VEGF-R and EGF-R inhibitors” (Eur J Med Chem, 2009).
